Laboratory results as given in ChEMBL document CHEMBL4190209, “Terpenoids from Euphorbia soongarica and Their Multidrug Resistance Reversal Activity” (J Nat Prod, 2017).

Key:
Homo sapiens [1] = organism: Homo sapiens; assay: Inhibition of P-gp in human KBv200 cells assessed as increase in intracellular rhodamine123 accumulation by measuring fluorescence activity ratio at 10 uM incubated for 4 hrs followed by rhodamine123 addition measured after 1 hr by flow cytometry; format: cell-based
How it was run: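 KBv200 cells were plated at 1.5 × 10^5/mL and left overnight. Compounds were added at 10 μM in DMSO, with verapamil as reference, for 4 h at 37 °C, 5% CO2. Rho123 at 10 μM was then added for 1 h. Cells were washed twice, resuspended in ice-cold PBS and analysed by flow cytometry. FAR = (F treated − F DMSO control)/(F untreated − F DMSO control).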

[2] = Cytotoxicity against human KBv200 cells assessed as growth inhibition after 72 hrs by MTT assay; format: functional, cell-based; settings: KBv200, 72 h
KB = assay: Cytotoxicity against human KB cells assessed as growth inhibition after 72 hrs by MTT assay; format: functional, cell-based
Homo sapiens [3] = organism: Homo sapiens; assay: Inhibition of P-gp in human KBv200 cells assessed as potentiation of navelbine-induced cytotoxicity by measuring reduction in navelbine IC50 at 10 uM after 72 hrs by MTT assay relative to control; format: cell-based
How it was run: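 KBv200 cells were seeded at 2500 cells/well for 12 h. Navelbine was added at 0.003–30 μM (0.003, 0.01, 0.03, 0.1, 0.3, 1, 3, 10, 30), alone or with modulator at 1, 3 or 10 μM, or with verapamil at 10 μM. Incubation was 72 h, followed by MTT read at A570. Navelbine IC50 came from percent growth inhibition. Reversal fold = IC50 of navelbine alone / IC50 of the combination.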

Row | SMILES | Ratio (Homo sapiens [1]) | IC50 [2] [µM] | IC50 (KB) [µM] | fold change (FC) (Homo sapiens [3])
1 | C/C1=C\[C@@H]2[C@H](C[C@@H](O)[C@@]3(C)O[C@@H]3[C@H]3[C@@H](OC(=O)c4ccccc4)[C@@H](C)C[C@]3(O)C1=O)C2(C)C | 0.44 | > 30 | > 30 | –
2 | C/C1=C\[C@@H]2[C@H](C[C@@H](O)/C(C)=C/[C@H]3[C@@H](OC(=O)c4ccccc4)[C@@H](C)C[C@]3(O)C1=O)C2(C)C | 0.43 | 20.6 | 21.4 | –
3 | CC(=O)N[C@@H]1[C@@H]2[C@H](CC[C@@]3(C)[C@H](O)[C@H]4[C@@H](OC(=O)/C=C/c5ccccc5)[C@@H](C)C[C@]4(O)C(=O)[C@@]13C)C2(C)C | 1.51 | > 30 | > 30 | –
4 | CC1=C2C=C3CC[C@@H]4C(C)(C)[C@@H](O)CC[C@@]4(C)[C@@H]3C[C@H]2OC1=O [HELIOSCOPINOLIDE B] | 0.49 | > 30 | 20.8 | –
5 | C/C1=C\[C@@H]2[C@H](CC[C@@]3(C)O[C@@H]3[C@H]3[C@@H](O)[C@@H](C)C[C@]3(OC(=O)/C=C/c3ccccc3)C1=O)C2(C)C [JOLKINOL B] | 3.61 | 18.2 | 19.8 | –
6 | C=C1CC[C@H]2[C@@H]([C@@H]3[C@@H]1C1=C(C[C@H](C)C1=O)[C@@H](O)[C@@]3(C)O)C2(C)C | 0.76 | > 30 | > 30 | –
7 | C/C1=C/C[C@H]2[C@@H](/C=C(\C)C(=O)[C@@]3(OC(=O)c4ccccc4)C[C@H](C)[C@H](O)[C@@H]3[C@H]1O)C2(C)C | 1.13 | > 30 | 27.2 | –
8 | C[C@H]1C[C@]2(OC(=O)/C=C/c3ccccc3)C(=O)[C@@]3(C)[C@@H]4[C@@H](O)C(C)(C)[C@H]4CC[C@@]3(C)[C@H](O)[C@H]2[C@H]1O | 1.47 | 10.6 | 10.9 | –
9 | C[C@H]1C[C@]2(OC(=O)c3ccccc3)C(=O)[C@@]3(C)[C@@H]4[C@@H](O)C(C)(C)[C@H]4CC[C@@]3(C)[C@H](O)[C@H]2[C@H]1O | 0.63 | > 30 | 20.1 | –
10 | CC(=O)O[C@H]1C(=O)[C@@]2(C)[C@H]([C@H](OC(=O)c3ccccc3)[C@]3(O)C[C@H](OC(=O)[C@H](O)[C@@H](NC(=O)c4ccccc4)c4ccccc4)C(C)=C1C3(C)C)[C@]1(OC(C)=O)CO[C@@H]1C[C@@H]2O [PACLITAXEL] | – | 2.12 | 0.0036 | –
11 | CC(=O)O[C@]12C[C@H](C)[C@H](O)[C@@H]1[C@@H](O)/C(C)=C/C[C@H]1[C@@H](/C=C(\C)C2=O)C1(C)C | 1.27 | > 30 | > 30 | –
12 | C[C@H]1C[C@]2(O)C(=O)[C@@]3(C)[C@H](OC(=O)c4ccccc4)[C@@H]4[C@H](CC[C@@]3(C)[C@H](O)[C@H]2[C@H]1O)C4(C)C | 0.97 | 29 | 26.6 | –
13 | C=C1CC[C@H]2[C@@H](/C=C(\C)C(=O)[C@@]3(OC(C)=O)C[C@H](C)[C@H](O)[C@@H]3[C@H]1O)C2(C)C | 0.7 | > 30 | > 30 | –
14 | CC(=O)/C=C/C[C@@H](C)[C@@H]1CC[C@]2(C)C3=C(CC[C@@]12C)[C@@]1(C)CC[C@H](O)C(C)(C)[C@@H]1CC3=O | 1.3 | 22.9 | 21.6 | –
15 | C/C1=C\[C@@H]2[C@H](CC[C@@]3(C)O[C@@H]3[C@H]3[C@@H](O)[C@@H](C)C[C@]3(OC(=O)c3ccccc3)C1=O)C2(C)C [LATILAGASCENE F] | 1.3 | > 30 | > 30 | –
16 | CC(=O)CC/C(=C/C1=C(C)CCC1=O)C(C)C [LITSEACHROMOLAEVANE B] | 0.4 | > 30 | > 30 | –
17 | C[C@H]1C[C@]2(OC(=O)/C=C/c3ccccc3)C(=O)/C(CO)=C/[C@@H]3[C@H](CC[C@@]4(C)O[C@H]4[C@H]2[C@H]1O)C3(C)C | 0.35 | > 30 | > 30 | –
18 | C[C@H](/C=C/C=O)[C@@H]1CC[C@]2(C)C3=C(CC[C@@]12C)[C@@]1(C)CC[C@H](O)C(C)(C)[C@@H]1CC3=O | 1.25 | > 30 | > 30 | –
19 | CC1(C)CC[C@]2(C)CC(=O)[C@]3(C)C4=C(CC[C@@]3(C)[C@@H]2C1)[C@@]1(C)CC[C@H](O)C(C)(C)[C@@H]1CC4=O | 0.95 | 12 | 10.3 | –
20 | CC1=C2C=C3CC[C@@H]4C(C)(C)C(=O)CC[C@@]4(C)[C@@H]3C[C@H]2OC1=O [HELIOSCOPINOLIDE E] | 0.45 | > 30 | 22.4 | –
21 | CC(=O)O[C@]12C[C@H](C)[C@H](O)[C@@H]1/C=C(\C)CC[C@H]1[C@@H](/C=C(\C)C2=O)C1(C)C [JOLKINOL D] | 0.66 | 19.9 | 25.9 | –
22 | C[C@H]1CC2=C([C@H]1O)[C@@H](O)[C@]1(C)CC[C@H]3[C@@H]([C@@H](OC(=O)c4ccccc4)[C@]1(C)C2=O)C3(C)C | 1.79 | 16.1 | 13.5 | –
23 | COc1ccc(CCN(C)CCCC(C#N)(c2ccc(OC)c(OC)c2)C(C)C)cc1OC (stereo not drawn) | 2.25 | – | – | 259
24 | CC(=O)[C@@H]1CC[C@]2(C)C3=C(CC[C@@]12C)[C@@]1(C)CC[C@H](O)C(C)(C)[C@@H]1CC3=O | 0.98 | > 30 | > 30 | –
25 | C[C@@H]1C[C@]2(O)C(=O)[C@@]3(C)[C@H](OC(=O)c4ccccc4)[C@@H]4[C@H](CC[C@@]3(C)[C@H](O)[C@H]2[C@H]1O)C4(C)C | 0.94 | 29.2 | > 30 | –
